Results taken from ChEMBL document CHEMBL4613248, “Twelfth-Position Deuteration of Nevirapine Reduces 12-Hydroxy-Nevirapine Formation and Nevirapine-Induced Hepatocyte Death” (J Med Chem, 2020).

Biological target: T1, Cytochrome P450 2A6 (Homo sapiens, UniProt P11509)
T1 sequence (P11509 whole entry): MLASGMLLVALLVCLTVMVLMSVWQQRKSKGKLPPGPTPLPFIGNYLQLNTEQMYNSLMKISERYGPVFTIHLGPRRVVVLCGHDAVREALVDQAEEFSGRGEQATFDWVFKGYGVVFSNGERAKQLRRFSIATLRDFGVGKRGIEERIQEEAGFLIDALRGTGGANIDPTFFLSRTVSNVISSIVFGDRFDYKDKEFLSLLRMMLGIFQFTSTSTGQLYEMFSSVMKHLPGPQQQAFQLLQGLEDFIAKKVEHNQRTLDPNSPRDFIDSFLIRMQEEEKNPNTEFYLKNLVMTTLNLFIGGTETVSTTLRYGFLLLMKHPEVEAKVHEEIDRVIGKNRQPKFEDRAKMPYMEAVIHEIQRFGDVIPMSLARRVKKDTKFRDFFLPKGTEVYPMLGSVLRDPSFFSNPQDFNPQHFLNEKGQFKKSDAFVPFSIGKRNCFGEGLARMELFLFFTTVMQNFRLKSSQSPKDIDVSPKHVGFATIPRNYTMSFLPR
Assay: Drug metabolism assessed as human CYP2A6-mediated formation of 12-OHNVP at 10 uM pre-incubated for 30 mins followed by addition of NADPH regenerating reagents by uHPLC-MS analysis
Format: ADME
Details: recombinant enzyme
Method in brief: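 Insect-cell microsomes with single cDNA-expressed human P450 (100 nM) in 0.1 M potassium phosphate; 10 μM substrate prewarmed 5 min at 37 °C with NADPH-regenerating system, reaction started by adding microsomes; 30 min at 37 °C, 0.1% DMSO. Stopped, dried, reconstituted in methanol; triple-quadrupole SRM (12-OH 283.1→223.0, 2-OH 283.1→160.9, 3-OH 283.1→241.9), peak height; three replicates, mean ± SD.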

SMILES: [2H]C([2H])([2H])c1ccnc2c1NC(=O)c1cccnc1N2C1CC1
- Drug metabolism: Metabolite_Detected
